ChEMBL document CHEMBL1926577, “Novel 1,3,4-heterodiazole analogues: synthesis and in-vitro antitumor activity” (2012)

Key:
Type in all cases: functional
SNB-75 = assay: Growth inhibition of human SNB75 cells at 10 uM after 48 hrs by coulter counter method; conditions: SNB-75, 48 h, read-out: GI
In short: (§1)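 NCI 60-cell-line panel, single dose. Compound dissolved first in DMSO, then diluted in phosphate-buffered saline so that every final dilution held under 1% DMSO. Duplicate wells received cells at 6 × 10⁴ cells/ml. Controls held PBS/DMSO at the same dilution. Plates were incubated 48 h at 37 °C under 5% CO₂. Cells were then diluted 10-fold in saline and counted on a Coulter counter, with counts corrected for the dilution. Results are given as percent growth inhibition.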

A498 = assay: Growth inhibition of human A498 cells at 10 uM after 48 hrs by coulter counter method; conditions: A498, 48 h, read-out: GI; in short: as §1
M14 = assay: Growth inhibition of human M14 cells at 10 uM after 48 hrs by coulter counter method; conditions: M14, 48 h, read-out: GI; in short: as §1
SK-MEL-5 = assay: Growth inhibition of human SK-MEL-5 cells at 10 uM after 48 hrs by coulter counter method; conditions: SK-MEL-5, 48 h, read-out: GI; in short: as §1
CAKI-1 = assay: Growth inhibition of human Caki1 cells at 10 uM after 48 hrs by coulter counter method; conditions: CAKI-1, 48 h, read-out: GI; in short: as §1
TK-10 = assay: Growth inhibition of human TK10 cells at 10 uM after 48 hrs by coulter counter method; conditions: TK-10, 48 h, read-out: GI; in short: as §1
UACC-257 = assay: Growth inhibition of human UACC257 cells at 10 uM after 48 hrs by coulter counter method; conditions: UACC-257, 48 h, read-out: GI; in short: as §1
NCI-H226 = assay: Growth inhibition of human NCI-H226 cells at 10 uM after 48 hrs by coulter counter method; conditions: NCI-H226, 48 h, read-out: GI; in short: as §1
786-0 = assay: Growth inhibition of human 786-0 cells at 10 uM after 48 hrs by coulter counter method; conditions: 786-0, 48 h, read-out: GI; in short: as §1
PC-3 = assay: Growth inhibition of human PC3 cells at 10 uM after 48 hrs by coulter counter method; conditions: PC-3, 48 h, read-out: GI; in short: as §1
MOLT-4 = assay: Growth inhibition of human MOLT4 cells at 10 uM after 48 hrs by coulter counter method; conditions: MOLT-4, 48 h, read-out: GI; in short: as §1
U-251 = assay: Growth inhibition of human U251 cells at 10 uM after 48 hrs by coulter counter method; conditions: U-251, 48 h, read-out: GI; in short: as §1
SF-268 = assay: Growth inhibition of human SF268 cells at 10 uM after 48 hrs by coulter counter method; conditions: SF-268, 48 h, read-out: GI; in short: as §1
NCI-H322M = assay: Growth inhibition of human NCI-H322M cells at 10 uM after 48 hrs by coulter counter method; conditions: read-out: GI; in short: as §1
ACHN = assay: Growth inhibition of human ACHN cells at 10 uM after 48 hrs by coulter counter method; conditions: read-out: GI; in short: as §1
IGROV-1 = assay: Growth inhibition of human IGROV1 cells at 10 uM after 48 hrs by coulter counter method; conditions: IGROV-1, 48 h, read-out: GI; in short: as §1
HCT-15 = assay: Growth inhibition of human HCT15 cells at 10 uM after 48 hrs by coulter counter method; conditions: HCT-15, 48 h, read-out: GI; in short: as §1
HT-29 = assay: Growth inhibition of human HT-29 cells at 10 uM after 48 hrs by coulter counter method; conditions: HT-29, 48 h, read-out: GI; in short: as §1
HL-60(TB) = assay: Growth inhibition of human HL-60(TB) cells at 10 uM after 48 hrs by coulter counter method; conditions: HL-60, 48 h, read-out: GI
In short: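 Single-dose screen on the NCI 60-line panel (leukemia subpanel). Compound is dissolved in DMSO and diluted in PBS, with final DMSO below 1%. Duplicate wells hold 6 × 10⁴ cells/ml at 37 °C, 5% CO₂, for 48 h. Cells are counted by Coulter counter after 10-fold saline dilution. Read-out is percent growth versus PBS/DMSO controls, expressed as % growth inhibition.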

UO-31 = assay: Growth inhibition of human UO31 cells at 10 uM after 48 hrs by coulter counter method; conditions: UO-31, 48 h, read-out: GI; in short: as §1
RPMI-8226 = assay: Growth inhibition of human RPMI8226 cells at 10 uM after 48 hrs by coulter counter method; conditions: RPMI-8226, 48 h, read-out: GI; in short: as §1
MCF7 = assay: Growth inhibition of human MCF7 cells at 10 uM after 48 hrs by coulter counter method; conditions: MCF7, 48 h, read-out: GI; in short: as §1

With `O=C1N=C2SC(c3ccc(Cl)cc3)=NN2C1=O` the inhibition of growth at 10 µM (SNB-75) was under 10%, the inhibition of growth at 10 µM (A498) was under 10% and the inhibition of growth at 10 µM (M14) was under 10%. It also gave an inhibition of growth at 10 µM (SK-MEL-5) of under 10%, an inhibition of growth at 10 µM (CAKI-1) of under 10% and an inhibition of growth at 10 µM (TK-10) of under 10%. For the same compound, the inhibition of growth at 10 µM (UACC-257) was under 10%, the inhibition of growth at 10 µM (NCI-H226) was under 10% and the inhibition of growth at 10 µM (786-0) was under 10%. It also gave an inhibition of growth at 10 µM (PC-3) of under 10%, an inhibition of growth at 10 µM (MOLT-4) of 10.6% and an inhibition of growth at 10 µM (U-251) of under 10%. It also gave an inhibition of growth at 10 µM (SF-268) of under 10%, an inhibition of growth at 10 µM (NCI-H322M) of under 10% and an inhibition of growth at 10 µM (ACHN) of under 10%. It also gave an inhibition of growth at 10 µM (IGROV-1) of under 10%, an inhibition of growth at 10 µM (HCT-15) of under 10% and an inhibition of growth at 10 µM (HT-29) of under 10%. The inhibition of growth at 10 µM (HL-60(TB)) was 15.2%, the inhibition of growth at 10 µM (UO-31) was under 10% and the inhibition of growth at 10 µM (RPMI-8226) was under 10%. It also gave an inhibition of growth at 10 µM (MCF7) of 12.1%.
